Assay results taken from ChEMBL document CHEMBL3407339, “A novel series of thiazolyl-pyrazoline derivatives: synthesis and evaluation of antifungal activity, cytotoxicity and genotoxicity” (Eur J Med Chem, 2015).
In brackets after ≈: the same amount, converted by molar mass.

How the values were obtained:
[1] = tested on: Nakaseomyces glabratus; assay: Antifungal activity against Candida glabrata clinical isolate after 48 hrs by broth microdilution assay; type: functional
How it was run: (§1)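 Broth microdilution of DMSO stocks serially diluted in sterile water (4 to 0.0039 mg/mL). Yeasts grown on SDA at 37 °C for 24 h, suspended in double-strength PDB at 10⁵ spores/mL. Incubated at 37 °C for 48 h, then sprayed with 0.5% aqueous TTC. MIC = lowest concentration inhibiting visible growth. Ketoconazole reference.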

[2] = tested on: Candida albicans; assay: Antifungal activity against Candida albicans ATCC 90028 after 48 hrs by broth microdilution assay; type: functional; details: ATCC 90028, 48 h; how it was run: as §1
[3] = tested on: Candida tropicalis; assay: Antifungal activity against Candida tropicalis NRLL Y 12968 after 48 hrs by broth microdilution assay; type: functional; details: NRLL Y 12968, 48 h; how it was run: as §1
[4] = tested on: Pichia kudriavzevii; assay: Antifungal activity against Candida krusei NRLL Y 7179 after 48 hrs by broth microdilution assay; type: functional; details: NRLL Y 7179, 48 h; how it was run: as §1
[5] = tested on: [Candida] zeylanoides; assay: Antifungal activity against Candida zeylanoides NRLL Y 1774 after 48 hrs by broth microdilution assay; type: functional; details: Dujonia zeylanoides, NRLL Y 1774, 48 h; how it was run: as §1
[6] = tested on: Candida parapsilosis; assay: Antifungal activity against Candida parapsilosis NRLL Y 12696 after 48 hrs by broth microdilution assay; type: functional; details: Lodderomyces parapsilosis, NRLL Y 12696, 48 h; how it was run: as §1
[7] = tested on: Aspergillus flavus; assay: Antifungal activity against Aspergillus flavus NRRL 980 after 72 hrs by broth microdilution assay; type: functional; details: NRRL 980, 72 h
How it was run: (§2)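 Compounds dissolved in DMSO, diluted in sterile distilled water from 4 to 0.0039 mg/mL. Molds grown on PDA at 25 °C for 5 days, suspended in double-strength PDB at 10⁵ spores/mL. Incubated at 25 °C for 72 h; mycelial growth read under stereo microscope. MIC = lowest concentration inhibiting visible growth. Ketoconazole reference.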

[8] = tested on: Aspergillus niger; assay: Antifungal activity against Aspergillus niger ATCC 1094 after 72 hrs by broth microdilution assay; type: functional; details: ATCC 1094, 72 h; how it was run: as §2
[9] = tested on: Aspergillus parasiticus; assay: Antifungal activity against Aspergillus parasiticus NRRL 465 after 72 hrs by broth microdilution assay; type: functional; details: NRRL 465, 72 h; how it was run: as §2
[10] = tested on: Fusarium solani; assay: Antifungal activity against Fusarium solani NRRL 13414 after 72 hrs by broth microdilution assay; type: functional; details: NRRL 13414, 72 h; how it was run: as §2
[11] = tested on: Salmonella typhimurium; assay: Mutagenicity in Salmonella typhimurium TA98 at 0.156 mg/ml after 48 hrs by AMES MPF assay in presence of Sprague-Dawley rat liver microsomal S9 fraction relative to baseline; type: toxicity, organism-based; details: salmonella enterica subsp. enterica serovar typhimurium
How it was run: (§3)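 Ames MPF fluctuation test with TA98/TA100. Overnight cultures (37 °C, 14–16 h) mixed with exposure medium; ±Aroclor-1254-induced rat liver S9 (final 4.5% v/v). Compounds in DMSO, 0.156–5 mg/mL. 90 min exposure at 37 °C, then indicator medium; 48 wells per concentration, 48 h at 37 °C, in triplicate. Yellow wells counted; fold induction over baseline (mean + 1 SD of zero-dose control).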

[12] = tested on: Salmonella typhimurium; assay: Mutagenicity in Salmonella typhimurium TA98 at 0.3125 mg/ml after 48 hrs by AMES MPF assay in presence of Sprague-Dawley rat liver microsomal S9 fraction relative to baseline; type: toxicity, organism-based; details: salmonella enterica subsp. enterica serovar typhimurium; how it was run: as §3
[13] = tested on: Salmonella typhimurium; assay: Mutagenicity in Salmonella typhimurium TA98 at 0.625 mg/ml after 48 hrs by AMES MPF assay in presence of Sprague-Dawley rat liver microsomal S9 fraction relative to baseline; type: toxicity, organism-based; details: salmonella enterica subsp. enterica serovar typhimurium; how it was run: as §3
[14] = tested on: Salmonella typhimurium; assay: Mutagenicity in Salmonella typhimurium TA98 at 1.25 mg/ml after 48 hrs by AMES MPF assay in presence of Sprague-Dawley rat liver microsomal S9 fraction relative to baseline; type: toxicity, organism-based; details: salmonella enterica subsp. enterica serovar typhimurium; how it was run: as §3
[15] = tested on: Salmonella typhimurium; assay: Mutagenicity in Salmonella typhimurium TA98 at 2.5 mg/ml after 48 hrs by AMES MPF assay in presence of Sprague-Dawley rat liver microsomal S9 fraction relative to baseline; type: toxicity, organism-based; details: salmonella enterica subsp. enterica serovar typhimurium; how it was run: as §3
[16] = tested on: Salmonella typhimurium; assay: Mutagenicity in Salmonella typhimurium TA98 at 5 mg/ml after 48 hrs by AMES MPF assay in presence of Sprague-Dawley rat liver microsomal S9 fraction relative to baseline; type: toxicity, organism-based; details: salmonella enterica subsp. enterica serovar typhimurium; how it was run: as §3
[17] = tested on: Salmonella typhimurium; assay: Mutagenicity in Salmonella typhimurium TA98 at 0.156 mg/ml after 48 hrs by AMES MPF assay in absence of Sprague-Dawley rat liver microsomal S9 fraction relative to baseline; type: toxicity, organism-based; details: salmonella enterica subsp. enterica serovar typhimurium; how it was run: as §3
[18] = tested on: Salmonella typhimurium; assay: Mutagenicity in Salmonella typhimurium TA98 at 0.3125 mg/ml after 48 hrs by AMES MPF assay in absence of Sprague-Dawley rat liver microsomal S9 fraction relative to baseline; type: toxicity, organism-based; details: salmonella enterica subsp. enterica serovar typhimurium; how it was run: as §3
[19] = tested on: Salmonella typhimurium; assay: Mutagenicity in Salmonella typhimurium TA98 at 0.625 mg/ml after 48 hrs by AMES MPF assay in absence of Sprague-Dawley rat liver microsomal S9 fraction relative to baseline; type: toxicity, organism-based; details: salmonella enterica subsp. enterica serovar typhimurium; how it was run: as §3
[20] = tested on: Salmonella typhimurium; assay: Mutagenicity in Salmonella typhimurium TA98 at 1.25 mg/ml after 48 hrs by AMES MPF assay in absence of Sprague-Dawley rat liver microsomal S9 fraction relative to baseline; type: toxicity, organism-based; details: salmonella enterica subsp. enterica serovar typhimurium; how it was run: as §3
[21] = tested on: Salmonella typhimurium; assay: Mutagenicity in Salmonella typhimurium TA98 at 2.5 mg/ml after 48 hrs by AMES MPF assay in absence of Sprague-Dawley rat liver microsomal S9 fraction relative to baseline; type: toxicity, organism-based; details: salmonella enterica subsp. enterica serovar typhimurium; how it was run: as §3
[22] = tested on: Salmonella typhimurium; assay: Mutagenicity in Salmonella typhimurium TA98 at 5 mg/ml after 48 hrs by AMES MPF assay in absence of Sprague-Dawley rat liver microsomal S9 fraction relative to baseline; type: toxicity, organism-based; details: salmonella enterica subsp. enterica serovar typhimurium; how it was run: as §3
[23] = tested on: Salmonella typhimurium; assay: Mutagenicity in Salmonella typhimurium TA100 at 0.156 mg/ml after 48 hrs by AMES MPF assay in presence of Sprague-Dawley rat liver microsomal S9 fraction relative to baseline; type: toxicity, organism-based; details: salmonella enterica subsp. enterica serovar typhimurium; how it was run: as §3
[24] = tested on: Salmonella typhimurium; assay: Mutagenicity in Salmonella typhimurium TA100 at 0.3125 mg/ml after 48 hrs by AMES MPF assay in presence of Sprague-Dawley rat liver microsomal S9 fraction relative to baseline; type: toxicity, organism-based; details: salmonella enterica subsp. enterica serovar typhimurium; how it was run: as §3
[25] = tested on: Salmonella typhimurium; assay: Mutagenicity in Salmonella typhimurium TA100 at 0.625 mg/ml after 48 hrs by AMES MPF assay in presence of Sprague-Dawley rat liver microsomal S9 fraction relative to baseline; type: toxicity, organism-based; details: salmonella enterica subsp. enterica serovar typhimurium; how it was run: as §3
[26] = tested on: Salmonella typhimurium; assay: Mutagenicity in Salmonella typhimurium TA100 at 1.25 mg/ml after 48 hrs by AMES MPF assay in presence of Sprague-Dawley rat liver microsomal S9 fraction relative to baseline; type: toxicity, organism-based; details: salmonella enterica subsp. enterica serovar typhimurium; how it was run: as §3
[27] = tested on: Salmonella typhimurium; assay: Mutagenicity in Salmonella typhimurium TA100 at 2.5 mg/ml after 48 hrs by AMES MPF assay in presence of Sprague-Dawley rat liver microsomal S9 fraction relative to baseline; type: toxicity, organism-based; details: salmonella enterica subsp. enterica serovar typhimurium; how it was run: as §3
[28] = tested on: Salmonella typhimurium; assay: Mutagenicity in Salmonella typhimurium TA100 at 5 mg/ml after 48 hrs by AMES MPF assay in presence of Sprague-Dawley rat liver microsomal S9 fraction relative to baseline; type: toxicity, organism-based; details: salmonella enterica subsp. enterica serovar typhimurium; how it was run: as §3
[29] = tested on: Salmonella typhimurium; assay: Mutagenicity in Salmonella typhimurium TA100 at 0.156 mg/ml after 48 hrs by AMES MPF assay in absence of Sprague-Dawley rat liver microsomal S9 fraction relative to baseline; type: toxicity, organism-based; details: salmonella enterica subsp. enterica serovar typhimurium; how it was run: as §3
[30] = tested on: Salmonella typhimurium; assay: Mutagenicity in Salmonella typhimurium TA100 at 0.3125 mg/ml after 48 hrs by AMES MPF assay in absence of Sprague-Dawley rat liver microsomal S9 fraction relative to baseline; type: toxicity, organism-based; details: salmonella enterica subsp. enterica serovar typhimurium; how it was run: as §3
[31] = tested on: Salmonella typhimurium; assay: Mutagenicity in Salmonella typhimurium TA100 at 0.625 mg/ml after 48 hrs by AMES MPF assay in absence of Sprague-Dawley rat liver microsomal S9 fraction relative to baseline; type: toxicity, organism-based; details: salmonella enterica subsp. enterica serovar typhimurium; how it was run: as §3
[32] = tested on: Salmonella typhimurium; assay: Mutagenicity in Salmonella typhimurium TA100 at 1.25 mg/ml after 48 hrs by AMES MPF assay in absence of Sprague-Dawley rat liver microsomal S9 fraction relative to baseline; type: toxicity, organism-based; details: salmonella enterica subsp. enterica serovar typhimurium; how it was run: as §3
[33] = tested on: Salmonella typhimurium; assay: Mutagenicity in Salmonella typhimurium TA100 at 2.5 mg/ml after 48 hrs by AMES MPF assay in absence of Sprague-Dawley rat liver microsomal S9 fraction relative to baseline; type: toxicity, organism-based; details: salmonella enterica subsp. enterica serovar typhimurium; how it was run: as §3
[34] = tested on: Salmonella typhimurium; assay: Mutagenicity in Salmonella typhimurium TA100 at 5 mg/ml after 48 hrs by AMES MPF assay in absence of Sprague-Dawley rat liver microsomal S9 fraction relative to baseline; type: toxicity, organism-based; details: salmonella enterica subsp. enterica serovar typhimurium; how it was run: as §3
[35] = tested on: A549; assay: Antiproliferative activity against human A549 cells after 24 hrs by XTT assay; type: functional, cell-based; details: A549, 24 h
How it was run: (§4)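 A549 cells in RPMI and NIH/3T3 cells in DMEM, each with fetal calf serum, antibiotics and 7.5% NaHCO₃, at 37 °C, 5% CO₂. Seeded at 20,000 cells/well, 24 h, then compounds added in medium at 500–3.9 doses (final DMSO <0.1%) for 24 h. XTT read after 3 h at 480 nm (ref 680 nm). IC₅₀ by non-linear regression; triplicates; cisplatin control.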

[36] = Cytotoxicity against mouse NIH/3T3 cells after 24 hrs by XTT assay; type: cell-based; details: NIH3T3, 24 h; how it was run: as §4

MIC [1]: 125 µg/mL (≈ 246 µM)
MIC [2]: 500 µg/mL (≈ 984 µM)
MIC [3]: 500 µg/mL (≈ 984 µM)
MIC [4]: 1000 µg/mL (≈ 1970 µM)
MIC [5]: 500 µg/mL (≈ 984 µM)
MIC [6]: 500 µg/mL (≈ 984 µM)
MIC [7]: 125 µg/mL (≈ 246 µM)
MIC [8]: 250 µg/mL (≈ 492 µM)
MIC [9]: 250 µg/mL (≈ 492 µM)
MIC [10]: 250 µg/mL (≈ 492 µM)
IC50 [35]: > 500 µg/mL
SMILES: Fc1ccc(C2CC(c3ccc(Cl)s3)=NN2c2nc(-c3ccc(C(F)(F)F)cc3)cs2)cc1 (stereo unspecified)
fold change (FC) [11]: 0.87
fold change (FC) [12]: 0.55
fold change (FC) [13]: 1.09
fold change (FC) [14]: 0.22
fold change (FC) [15]: 0.33
fold change (FC) [16]: 0.98
fold change (FC) [17]: 0
fold change (FC) [18]: 0.33
fold change (FC) [19]: 0.67
fold change (FC) [20]: 0.67
fold change (FC) [21]: 0
fold change (FC) [22]: 0.67
fold change (FC) [23]: 2.08
fold change (FC) [24]: 2.31
fold change (FC) [25]: 2.54
fold change (FC) [26]: 2.77
fold change (FC) [27]: 2.31
fold change (FC) [28]: 2.31
fold change (FC) [29]: 0.67
fold change (FC) [30]: 1
fold change (FC) [31]: 1.33
fold change (FC) [32]: 3
fold change (FC) [33]: 1.33
fold change (FC) [34]: 2.67
IC50 [36]: > 500 µg/mL
